In ChEMBL document CHEMBL1124102, “Synthesis and biodistribution of 99mTc-labeled piperidinyl bis(aminoethanethiol) complexes: potential brain perfusion imaging agents for single photon emission computed tomography” (J Med Chem, 1988) one finds Uptake value and Ratio data, which are given here for three substances.

Assay [1] concerns Rattus norvegicus. The experiment in a line: Brain Uptake of compound was measured after 2 min of administration. The format is functional, organism-based. A digest of the protocol:
(§1)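 Tc-99m complex injected into rats, three per time point. At set times, 1 mL blood was drawn by cardiac puncture and the animal was killed by cardiectomy. Organs were excised, weighed and gamma-counted. Percent dose per organ came from comparing tissue counts with dilutions of the injected dose, reported as the mean with the range across the three rats.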

For assay [2], the system named is Rattus norvegicus. The experiment in a line: Brain Uptake of compound was measured after 15 min of administration. The format is functional, organism-based. Put shortly:
as §1

Assay [3] can be described thus: Ratio of brain dose per gram to the blood dose per gram measured at 2 min. Type of assay: functional, tissue-based. Put shortly: (§2)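 Rats (three per time point) were given the Tc-99m complex, then sampled by cardiac puncture, killed, and had organs excised and gamma-counted against injected-dose dilutions. Percent dose/organ was converted to percent dose/gram using mean organ weights (brain 1.65 g; blood 18 g). The ratio is (brain dose/gram)/(blood dose/gram).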

A short description of assay [4]: Ratio of brain dose per gram to the blood dose per gram measured at 15 min. Type of assay: functional, tissue-based. A digest of the protocol: as §2

In the case of “Tc-labeled 3,3,10,10-tetramethyl-6-(2,6-dimethylhexahydro-1-pyridinylmethyl)-1-acetone2,11-dithia-5-azonia-8-azatricyclo[6.3.0.01,5]undecane (isomer)”, the Uptake value in the assay on Rattus norvegicus [1] was 1.19; in the assay on Rattus norvegicus [2], 0.54. Moreover, the Ratio in assay [3] is 1.98; in assay [4] it was 2.07.
For the substance “Tc-labeled 3,3,10,10-tetramethyl-6-(2-methylhexahydro-1-pyridinylmethyl)-1-acetone2,11-dithia-5-azonia-8-azatricyclo[6.3.0.01,5]undecane”, the Uptake value in the assay with Rattus norvegicus [1] is 0.61; in the assay on Rattus norvegicus [2] it was 0.35. Also, the Ratio turned out to be 1.06 in assay [3] and 1.84 in assay [4].
As to “Tc-labeled 3,3,10,10-tetramethyl-6-(2-methylhexahydro-1-pyridinylmethyl)-1-acetone2,11-dithia-5-azonia-8-azatricyclo[6.3.0.01,5]undecane (isomer)”, the Uptake value in the assay with Rattus norvegicus [1] was found to be 1.8; with Rattus norvegicus [2] it was 0.54. For the same substance, the Ratio in assay [3] amounted to 4.96; in assay [4], 3.84.
